Data taken from paper PMC4402254 (ACS chemical biology, 2015).

Experiments:
[1] = molecular target: 53BP1 (Homo sapiens, UniProt Q12888); assay: AlphaScreen Kme reader panel: 53BP1; format: binding
How it was run: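 Compound serially diluted 3-fold over 10 points in DMSO, top final 100 µM, and preincubated 30 min at RT with His-tagged reader protein–peptide mix in 20 mM Tris pH 8.0, 25 mM NaCl, 2 mM DTT, 0.05% Tween-20. Streptavidin donor/nickel-chelate acceptor bead mix (45 µg/mL) then added for 30 min, dark, RT, and AlphaScreen signal read. The same format was used across the Kme reader panel. IC50 is the mean of ≥3 values ± SD.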

[2] = molecular target: 53BP1 D1521A mutant (Homo sapiens, UniProt Q12888, D1521A); assay: ITC with active site mutant; format: binding; details: Kme pocket mutant, listed as UNC2170
53BP1 D1521A mutant, sequence (Q12888 1484-1603 D1521A limits assumed): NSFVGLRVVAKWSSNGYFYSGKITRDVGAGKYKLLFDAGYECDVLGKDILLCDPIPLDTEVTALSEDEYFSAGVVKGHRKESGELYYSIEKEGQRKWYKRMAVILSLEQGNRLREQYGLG

[3] = molecular target: endogenous 53BP1 (Homo sapiens, UniProt Q12888); assay: Chromatin release assay in HEK293 cell lysates; format: biochemical; details: 2 hours at room temperature
endogenous 53BP1, sequence (Q12888 whole entry): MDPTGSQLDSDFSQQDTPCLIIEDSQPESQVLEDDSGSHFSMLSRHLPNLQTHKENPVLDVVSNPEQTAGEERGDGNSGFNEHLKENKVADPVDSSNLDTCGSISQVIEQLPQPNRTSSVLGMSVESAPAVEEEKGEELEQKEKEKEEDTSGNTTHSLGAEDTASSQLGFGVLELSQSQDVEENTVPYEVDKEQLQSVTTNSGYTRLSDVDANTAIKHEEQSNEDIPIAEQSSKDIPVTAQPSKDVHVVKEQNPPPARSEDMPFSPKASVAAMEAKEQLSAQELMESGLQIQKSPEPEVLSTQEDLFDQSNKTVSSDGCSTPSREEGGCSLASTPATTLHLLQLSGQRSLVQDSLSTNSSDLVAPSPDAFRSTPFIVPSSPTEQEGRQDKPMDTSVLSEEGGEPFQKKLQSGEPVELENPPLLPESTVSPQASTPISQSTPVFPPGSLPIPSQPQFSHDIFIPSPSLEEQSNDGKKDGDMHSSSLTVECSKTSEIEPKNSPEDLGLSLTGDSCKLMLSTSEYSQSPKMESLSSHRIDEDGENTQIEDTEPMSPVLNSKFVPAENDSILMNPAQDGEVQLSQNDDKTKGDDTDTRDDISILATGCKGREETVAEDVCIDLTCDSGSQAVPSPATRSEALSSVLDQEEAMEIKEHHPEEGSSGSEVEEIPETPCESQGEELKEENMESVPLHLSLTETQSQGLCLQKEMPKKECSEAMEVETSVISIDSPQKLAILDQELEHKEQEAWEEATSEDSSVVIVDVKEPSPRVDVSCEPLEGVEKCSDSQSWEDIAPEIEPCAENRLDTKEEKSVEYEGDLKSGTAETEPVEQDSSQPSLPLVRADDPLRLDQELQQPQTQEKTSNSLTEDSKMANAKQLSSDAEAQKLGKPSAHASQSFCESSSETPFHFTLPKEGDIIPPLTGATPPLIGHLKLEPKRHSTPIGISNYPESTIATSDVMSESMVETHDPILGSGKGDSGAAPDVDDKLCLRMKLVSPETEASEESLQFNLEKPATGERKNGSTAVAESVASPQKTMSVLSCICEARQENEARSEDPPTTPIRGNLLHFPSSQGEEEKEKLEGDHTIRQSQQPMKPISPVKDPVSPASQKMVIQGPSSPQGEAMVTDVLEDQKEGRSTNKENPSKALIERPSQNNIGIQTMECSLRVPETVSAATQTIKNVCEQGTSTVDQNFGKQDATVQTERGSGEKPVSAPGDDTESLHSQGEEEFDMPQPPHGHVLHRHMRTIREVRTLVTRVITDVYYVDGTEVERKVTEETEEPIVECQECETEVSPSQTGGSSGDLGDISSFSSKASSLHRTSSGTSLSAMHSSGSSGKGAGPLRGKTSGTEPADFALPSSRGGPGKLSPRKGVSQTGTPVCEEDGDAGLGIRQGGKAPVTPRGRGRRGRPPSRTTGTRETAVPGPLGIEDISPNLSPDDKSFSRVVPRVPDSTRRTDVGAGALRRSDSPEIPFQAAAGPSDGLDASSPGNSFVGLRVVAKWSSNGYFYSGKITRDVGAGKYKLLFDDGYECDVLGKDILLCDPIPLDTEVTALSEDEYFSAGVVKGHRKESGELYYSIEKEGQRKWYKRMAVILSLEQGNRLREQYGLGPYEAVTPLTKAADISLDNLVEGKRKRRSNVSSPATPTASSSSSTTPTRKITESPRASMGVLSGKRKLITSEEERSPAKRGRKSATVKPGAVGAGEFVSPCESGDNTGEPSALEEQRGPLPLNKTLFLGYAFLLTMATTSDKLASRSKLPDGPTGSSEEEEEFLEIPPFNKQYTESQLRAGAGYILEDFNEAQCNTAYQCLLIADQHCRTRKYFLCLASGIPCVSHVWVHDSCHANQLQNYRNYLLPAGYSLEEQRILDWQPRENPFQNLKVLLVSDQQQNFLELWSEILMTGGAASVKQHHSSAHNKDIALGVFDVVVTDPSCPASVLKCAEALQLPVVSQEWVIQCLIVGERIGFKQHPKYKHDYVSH
How it was run: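 HEK293 cells were lysed in EBC-1 (Tris pH 7.5, 100 mM NaCl, 0.5% NP-40, 1 mM EDTA). Washed nuclei were held 30 min in EBC-2 (Tris pH 7.5, 300 mM NaCl, 5 mM CaCl2), and the insoluble chromatin was pelleted and resuspended in EBC-2. Chromatin was exposed to test compound 2 h at RT. The supernatant (soluble) and the sonicated pellet (chromatin-bound) were western blotted for 53BP1, with histone H3 as loading control.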

[4] = test system: Caco-2 cell; assay: Bi-directional Caco-2 cell permeability assay; format: in vitro ADME
[5] = CellTiter-Glo luminescent cell-viability assay; format: cell-based
[6] = test system: U2OS cells; assay: 53BP1 and γH2AX foci formation after ionizing radiation; format: cell-based
[7] = molecular target: GFP fusion protein containing the 53BP1 tudor domains (Homo sapiens, UniProt Q12888); assay: Fluorescence recovery after photobleaching; format: cell-based; details: FRAP before or after ionizing radiation (10 Gy)
GFP fusion protein containing the 53BP1 tudor domains, sequence (Q12888 1484-1603 limits assumed): as the sequence (Q12888 1484-1603 D1521A limits assumed) above, with A38D counted along it

[8] = test system: Naive IgM+ B cells; assay: Class switch recombination; format: cell-based, mouse; details: 300 µM
[9] = molecular target: tudor domain of 53BP1 (Homo sapiens, UniProt Q12888); assay: 1H-15N HSQC NMR of 53BP1 tudor domain; format: binding; details: 10-fold molar excess of ligand
tudor domain of 53BP1, sequence (Q12888 1484-1603 limits assumed): as the sequence (Q12888 1484-1603 D1521A limits assumed) above, with A38D counted along it

[10] = molecular target: 53BP1 tandem tudor domain (Homo sapiens, UniProt Q12888); assay: Isothermal titration calorimetry; format: binding; details: ITC
53BP1 tandem tudor domain, sequence (Q12888 1484-1603 limits assumed): as the sequence (Q12888 1484-1603 D1521A limits assumed) above, with A38D counted along it

53BP1, sequence (Q12888 1484-1603 limits assumed): as the sequence (Q12888 1484-1603 D1521A limits assumed) above, with A38D counted along it

SMILES	ligand efficiency [1]	lipophilic ligand efficiency [1]	selectivity for 53BP1 as compared to other Kme binding proteins tested ([1]; versus nine other Kme reader proteins, AlphaScreen)	binding to 53BP1 D1521A mutant [2]	lowest concentration at which partial release of 53BP1 was detected [3] [µM]	cell permeability [4]	concentration at which cell toxicity begins to take effect [5] [µM]	γH2AX foci ([6]; after compound treatment)	extent of endogenous 53BP1 foci formed following irradiation ([6]; pretreatment 1 hour, 100 – 300 µM, 5 Gy)	apparent residence time of GFP-53BP1 tudor fusion protein [7]	cell viability of B cells undergoing CSR [8]	changes in chemical shifts of 53BP1 tudor domain [9]	Kd against the 53BP1 tandem tudor domain [10]
CC(C)(C)NCCCNC(=O)c1cccc(Br)c1 [Compound 1]	0.35	1.5	at least 17 fold	abrogated	10	highly cell permeant	> 10000	no changes were observed	did not significantly decrease	did not affect	reduction in cell viability	Extensive changes in chemical shifts were observed	
CN(CCCNC(=O)c1cccc(Br)c1)C(C)(C)C [Compound 4]													no measurable affinity
